Results from PubChem BioAssay AID1885 (Broad Institute, 2009).
The whole screen tested about 300,000 compounds, of which about 4,400 (1.5%) were called active. The entries come from a sample that favours actives as a whole. Values without a mark were called inactive.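 Rule for the calls: active = mean inhibition across valid replicates above about 55% (limit read from the data); inconclusive = mean below that limit but half or more replicates reach it; inactive = mean below it, under half of replicates reach it.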

Assay: Trypanosoma cruzi replication blockers in host cells – luminescence, NIH3T3 host cells, primary screen (AID 1885);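 note: signal also drops with host cell toxicity which is not excluded here; 0% = plate median of DMSO wells and 100% = zero luminescence signal; higher percent means less beta-gal luminescence so fewer parasites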
Details: T. cruzi beta-gal in NIH3T3, luminescence, 90 h; stronger effect = higher value; concentration not given here
How it was run: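 System: Mouse NIH/3T3 fibroblasts infected with β-gal-expressing T. cruzi Tulahuen C4 | Quantity: NIH/3T3 cells, 5,000 per well | Reagent: 5000 reporter trypomastigotes per well | Dosing: Compound pinned at 50 nL/well, DMSO | Schedule: 3 h host attachment, then at least 90 h co-culture | Detection: GalScreen luminescence, 60 min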

Compared with `CCOc1ccc(-n2c(SCC(=O)OC)nc3sc4c(c3c2=O)CCN(C)C4)cc1`, `CCSc1nc2sc3c(c2c(=O)n1-c1ccc(C)cc1)CCN(C)C3` is higher in inhibition: 5.98% for the first, 21.6% for the second.

Compared with `CCOC(=O)N1CCC(N2Cc3cccc(C(=O)Nc4c(C)cccc4CC)c3C2=O)CC1`, `Cc1ccc(NC(=O)c2cnc(SCC(=O)NCC3CCCO3)n(C)c2=O)cc1` (stereo unspecified) is lower in inhibition: 22% for the first, -7.14% for the second.

First: Cc1ccc(S(=O)(=O)N2CCC(C(=O)NCCC3=CCCCC3)CC2)cc1C
Second: Cc1ccc(S(=O)(=O)NCCN2CCOCC2)cc1C
The inhibition of the first is higher: 8.76% for the first, 1.47% for the second.

Compared with `COc1ccc(Oc2c(Cl)cnn(-c3ccccc3)c2=O)cc1`, `CCOC(=O)c1cnc(-c2ccccc2)nc1Oc1ccc(C)cc1` is higher in inhibition: -11.4% for the first, 7.98% for the second.

Compared with `Cc1cccc(-n2ncc(C#N)c2-n2cccc2)c1`, `CC(=O)c1nc2ccccc2n1Cc1ccccc1` is higher in inhibition: -8.8% for the first, 8% for the second.

Compared with `COc1ccc(N2CCN(C(=O)COC(=O)c3cccc(S(=O)(=O)Nc4ccccc4OC)c3)CC2)cc1`, `COc1ccccc1NS(=O)(=O)c1ccc(C(=O)N2CCN(c3ccccc3O)CC2)cc1` is lower in inhibition: 8.41% for the first, 0.881% for the second.

First: COc1ccc(F)cc1S(=O)(=O)NCC(c1ccc2c(c1)OCO2)N1CCN(C)CC1 (stereo unspecified)
Second: COc1ccc(S(=O)(=O)N2CCCCC2)cc1NC(=O)C1CC(=O)N(c2ccc3c(c2)OCCO3)C1 (stereo unspecified)
The inhibition of the first is lower: -3.53% for the first, -2.94% for the second.

Compared with `COC(=O)c1cc(S(=O)(=O)N2CCN(c3cc(C)ccc3C)CC2)c[nH]1`, `Cc1ccc(C(=O)NC2CCCC(C)C2C)cc1S(=O)(=O)N1CCCCC1` (stereo unspecified) is higher in inhibition: 0.9% for the first, 19.9% for the second.

Compared with `S=C(Nc1ccc(Br)cc1)NC1CCN(Cc2ccccc2)CC1`, `O=C(COc1ccc(Br)cc1F)NC1CCN(Cc2ccccc2)CC1` is lower in inhibition: 42% for the first, 38.4% for the second.

First: Cc1cc(C(=O)NC2CCN(Cc3ccccc3)CC2)n[nH]1
Second: O=C(NC1CCN(Cc2ccccc2)CC1)c1ccc(Oc2cc(Cl)cc(Cl)c2)o1
The inhibition of the first is lower: 14.6% for the first, 44.9% for the second.

Going from `CCOC(=O)c1ccc(NC(=O)c2ccc(NC(=O)C3CCCO3)cc2)cc1` (stereo unspecified) to `CCCOc1ccc(C(=O)CCC(=O)OC(C)C(=O)Nc2ccc(NC(C)=O)cc2)cc1` (stereo unspecified), the inhibition falls from 3.02% to -13.4%.

Compared with `CCOc1ccccc1C1CC(c2ccc(Cl)cc2)Nc2nc(N)nn21` (stereo unspecified), `Cc1ccc(Cc2nnc(SCC(=O)Nc3ccccc3C)[nH]c2=O)cc1` is lower in inhibition: 17.4% for the first, -3.22% for the second.

First: CCCn1c(C)cc(-c2csc(NC(=O)CCc3nc4ccccc4c(=O)[nH]3)n2)c1C
Second: CCC(=O)Nc1nc2ccccc2n1Cc1ccccc1C
The inhibition of the first is lower: 5.04% for the first, 45.5% for the second.

First: Cc1ccccc1OCC(O)CN1CCN(c2ccccn2)CC1 (stereo unspecified)
Second: COc1ccccc1OCC(O)CN1CCOCC1 (stereo unspecified)
The inhibition of the first is lower: 0.87% for the first, 1.66% for the second.

First: O=C(COC(=O)c1ncc(Cl)c(Cl)c1Cl)NCc1cccs1
Second: O=C(COC(=O)c1ncc(Cl)c(Cl)c1Cl)NC1CCS(=O)(=O)C1 (stereo unspecified)
The inhibition of the first is higher: -17.6% for the first, -20.7% for the second.

Going from `Cc1csc(NC(=O)c2ccc(C)s2)n1` to `O=C(CCC(=O)c1cccs1)Nc1nc2ccccc2s1`, the inhibition rises from -14.9% to -3.43%.

Compared with `Cn1c(=O)c(=O)n(C)c2cc(S(=O)(=O)NCCc3ccccc3)ccc21`, `O=S(=O)(NCCc1csc(-c2ccccc2)n1)c1cccnc1` is higher in inhibition: -8.33% for the first, 8.42% for the second.

Going from `COc1cc(CNCc2ccc3c(c2)OCO3)c([N+](=O)[O-])cc1OC` to `COc1ccc(-c2cc(C(=O)N(C)CC(=O)Nc3ccccc3Cl)c3ccccc3n2)cc1OC`, the inhibition rises from 9.09% to 9.44%.

First: COc1ccc(-c2nc(CCNC(=O)c3ccc(Br)o3)cs2)cc1
Second: CCCOc1ccc(C(=O)NCCc2ccccc2)cc1
The inhibition of the first is lower: 9.33% for the first, 9.57% for the second.

Going from `CC(=O)c1ccc(S(=O)(=O)NC2CC(=O)N(c3ccc4c(c3)OCCO4)C2)cc1` (stereo unspecified) to `O=C(Cc1ccc(S(=O)(=O)N2CCOCC2)s1)NCCOc1ccccc1F`, the inhibition rises from 0.0508% to 5.5%.

First: CCN(CC)CCn1c2c(c(SCC(=O)Nc3ccc(C(C)C)cc3)nc1=O)CCC2
Second: O=C(CSc1nc2[nH]ncc2c(=O)[nH]1)Nc1ccc(F)cc1
The inhibition of the first is higher: 9.44% for the first, -0.401% for the second.

Going from `C=CC1=C(C(=O)O)N2C(=O)[C@@H](NC(=O)/C(=N/OCC(=O)O)c3csc(N)n3)[C@H]2SC1` to `Cc1c(C(=O)OCC(=O)N2CCCC2=O)oc2ccccc12`, the inhibition rises from -7.4% to -3.64%.

Compared with `COc1ccccc1CCNC(=O)CN1C(=O)NC2(CCCC2)C1=O`, `CC(=O)c1cccc(CN2CCC(CO)(Cc3ccccc3)CC2)c1` is higher in inhibition: -8.97% for the first, 11.2% for the second.

First: Cc1cccc([C@@H]2[C@@H]3C(=O)N(Cc4ccccc4)C(=O)[C@@H]3[C@]3(Cc4ccc(Cl)cc4)C(=O)N(c4cccc(Cl)c4)C(=O)N23)c1
Second: CC[C@@]12C(=O)N(c3ccccc3)C(=O)N1[C@H](c1ccc(Br)cc1)[C@@H]1C(=O)N(C(C)(C)C)C(=O)[C@@H]12
The inhibition of the first is lower: -3.42% for the first, 1.35% for the second.

Going from `O=C(CN1CCN(C/C=C/c2ccccc2)CC1)Nc1ccc(F)cc1F` to `O=C(CCN1CCN(C/C=C/c2ccccc2)CC1)Nc1ccccc1Cl`, the inhibition rises from 32.3% to 33.5%.

Compared with `CC(C)COC(=O)c1ccc(NC(=O)C2C3C=CC(C3)C2C(=O)O)cc1` (stereo unspecified), `CCCCn1c(N)c(N(CCC(C)C)C(=O)c2ccc(COc3ccccc3)o2)c(=O)[nH]c1=O` is lower in inhibition: 1.59% for the first, 0.734% for the second.

Going from `CCOC(=O)c1cnc(-n2nc(C)cc2C)nc1Nc1cccc(C(C)=O)c1` to `COc1cccc(Cn2cc(/C=N/NC(=O)c3cc(O)cc(O)c3)c3ccccc32)c1`, the inhibition rises from -12.3% to -8.85%.

Going from `CCc1c(C)nc(SCC(=O)NC2CCCC2)[nH]c1=O` to `OCC1(Cc2ccccc2)CCN(Cc2cc3ccccc3o2)CC1`, the inhibition rises from -9.04% to 16.6%.

Compared with `O=C(NCC(c1ccco1)N1CCc2ccccc21)c1cccc(F)c1` (stereo unspecified), `Cc1ccccc1C(=O)NCC(c1ccco1)N1CCc2ccccc21` (stereo unspecified) is higher in inhibition: -6.59% for the first, 12% for the second.

With `CCCSc1nc2sc3c(c2c(=O)n1-c1ccc(OC)cc1)CCN(C)C3` the inhibition was 57.4% (active).
With `Cc1cccc(-n2ncc(Cl)c(Cl)c2=O)c1` the inhibition was 65.8% (active).
With `S=C(Nc1ccc(Br)cc1Cl)NC1CCN(Cc2ccccc2)CC1` the inhibition was 60.4% (active).
With `O=C(NC1CCN(Cc2ccccc2)CC1)c1cc(Br)c(Br)[nH]1` the inhibition was 70.3% (active).
In the case of `Cc1cccc(OCC(O)CN2CCN(CCN3C(=O)c4cccc5cccc(c45)C3=O)CC2)c1C` (stereo unspecified), the inhibition is reported as 67.1% (active).
In the case of `Cn1c(=O)c(=O)n(C)c2cc(S(=O)(=O)NCCN3CCN(c4ccccc4F)CC3)ccc21`, the inhibition is reported as 56% (active).
With `C=CS(=O)c1sc(Cl)c(N2CCOCC2)c1[N+](=O)[O-]` (stereo unspecified) the inhibition was 69.9% (active).
In the case of `O=C(NCCc1csc(-c2ccccc2)n1)c1ccccc1F`, the inhibition is reported as 66.1% (active).
With `CC(=O)Nc1nc2ccccc2n1Cc1ccc(C)cc1` the inhibition was 79.7% (active).
For `O=C(CCN1CCN(C/C=C/c2ccccc2)CC1)Nc1cccc(F)c1`, the inhibition was 58.2% (active).
For `CCOC(=O)c1cnc(-n2nc(C)cc2C)nc1NNc1cc(C)nc(-c2ccccc2)n1`, the inhibition was 54.9% (active).
With `CC(C)c1csc(CN2CCC(CO)(Cc3ccccc3)CC2)n1` the inhibition was 67.1% (active).
With `CCCOc1ccc(C(=O)C(CCC(CNCC)C(=O)c2ccc(OCCC)cc2)CNCC)cc1` (stereo unspecified) the inhibition was 56% (active).
